High-throughput results: PubChem, The Scripps Research Institute Molecular Screening Center
PP5 inh – inhibitors of human protein phosphatase 5 (PP5); purified PP5c, OMFP substrate fluorescence; inhibition, % at 6.7 µM; hit rate 0.18% among 320,000; AID 1987;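 active means inhibition above the campaign's mean inhibition across all tested compounds plus 3 SD, cut at about 9.5% in these data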
PP1 counter – PP1-alpha (human) inhibition in PP5 counter-screen | P62136 | purified PP1alpha, OMFP fluorescence | inhibition, % at 6.7 µM | hit rate 0.9% among 320,000;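 active means inhibition above the mean inhibition of all tested compounds plus 3 SD, computed separately for each screening campaign, cut at about 15% in these data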
proCasp7 act – counter-screen for procaspase-3 activators: activators of human procaspase-7; P55210; recombinant procaspase-7, Ac-DEVD-pNA absorbance 405 nm; D23A/D198A/D206A triple mutant, cannot self-cleave; scale: DMSO 0, 5 µM enzyme 100; activation, % at 8.5 µM; hit rate 0.093% among 330,000;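 active means percent activation above the screen-wide mean plus 3 SD, cut at about 25% in these data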
Target sequence (P55210 whole entry D23A/D198A/D206A): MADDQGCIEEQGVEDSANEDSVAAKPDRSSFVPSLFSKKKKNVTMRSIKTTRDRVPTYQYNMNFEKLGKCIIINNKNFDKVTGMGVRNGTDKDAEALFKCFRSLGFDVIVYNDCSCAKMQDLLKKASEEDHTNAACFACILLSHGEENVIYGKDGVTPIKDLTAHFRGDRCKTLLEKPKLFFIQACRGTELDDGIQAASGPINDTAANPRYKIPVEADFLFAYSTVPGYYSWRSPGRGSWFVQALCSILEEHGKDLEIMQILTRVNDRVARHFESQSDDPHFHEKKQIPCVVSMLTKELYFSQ
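Test system: Procaspase-7 triple mutant (PC-7 D3A). Also added: Ac-DEVD-pNA substrate, 400 µM as added. Schedule: 1 h enzyme–compound preincubation and 2 h substrate reaction, both 25 °C. Signal: p-Nitroaniline absorbance at 405 nm, read at 0 and 120 min. Control set: low DMSO alone, high DMSO plus 5 µM PC-7.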
proCasp3 act – activators of human procaspase-3. P42574. hit rate 0.11% among 330,000. activation, % at 8.5 µM. recombinant procaspase-3 D3A, Ac-DEVD-pNA absorbance 405 nm;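 active means activation above the mean of all tested compounds plus 3 SD, cut at about 21% in these data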
Target sequence (P42574 whole entry D9A/D28A/D175A): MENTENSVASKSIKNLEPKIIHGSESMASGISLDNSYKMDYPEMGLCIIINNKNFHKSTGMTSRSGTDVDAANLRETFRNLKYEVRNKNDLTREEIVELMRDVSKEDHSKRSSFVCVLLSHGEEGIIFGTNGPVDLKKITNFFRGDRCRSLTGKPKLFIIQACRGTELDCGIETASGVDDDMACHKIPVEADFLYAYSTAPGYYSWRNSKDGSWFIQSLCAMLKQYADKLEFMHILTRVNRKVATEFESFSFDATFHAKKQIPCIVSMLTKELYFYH
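Assay system: Procaspase-3 D3A mutant, all three cleavage aspartates alanine. Buffer or medium: Zinc-free HEPES saline buffer with Triton X-100. Times: 1 h compound preincubation, 2 h substrate hydrolysis at 25 °C. Measured by: 405 nm absorbance of p-nitroaniline, reads at 0 and 120 min. Read-out basis: percent activation relative to control range. Replicates: singlicate.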
Large screens that a line does not name were inactive. Rows were chosen to be rich in hits. Some 1.2% of all compounds tested hit in one or more screens of this group.

Cc1ccc(C)c(OCCC(=O)OC(C)C(=O)Nc2c(C)n(C)n(-c3ccccc3)c2=O)c1 (stereo unspecified)	none
N#CCC(=O)Nc1ccc(C(=O)OCC(=O)Nc2ccc3ccccc3c2)cc1	PP1 counter 15
CC(C)[C@H](NC(=O)OCc1ccccc1)C(=O)N[C@@H](Cc1c[nH]c2ccccc12)C(=O)O	none
Cc1ccc(NC(=O)CSc2nnnn2C2CCCC2)cc1S(=O)(=O)N1CCOCC1	none
COc1ccc(N2CCN(C(=O)CSc3ccc([N+](=O)[O-])cc3)CC2)cc1	none
COc1ccc(/C=C/C(=O)NC(=S)NNC(=O)c2cccnc2)cc1	PP1 counter 16
CC(C)(CNC(=O)c1cccc(F)c1)CNC(=O)c1cccc(F)c1	none
COc1ccc(C=Nc2ccc3[nH]ncc3c2)c(O)c1	none
CCCCOc1cccc(C(=O)Nc2ccc(S(=O)(=O)Nc3nnc(CC)s3)cc2)c1	PP1 counter 15
CCCNC(=O)c1ccc(N2CCC3(CC2)CC(c2cccc(Br)c2)=NO3)c(NC(=O)c2cccc(C)c2)c1	PP1 counter 16.0
CCC(=O)NC(c1ccco1)c1cc(Cl)c2cccnc2c1O (stereo unspecified)	none
C#CCOCCOCCOCCNc1nc(N2CCN(C(=O)[C@H](Cc3cc4ccccc4[nH]3)n3cc([C@@H](N)C(C)CC)nn3)CC2)nc(N2CCN(C(=O)[C@H](Cc3cc4ccccc4[nH]3)n3cc([C@@H](N)CC(C)C)nn3)CC2)n1 (stereo partly specified)	PP1 counter 19
Cc1ccc(C)c(OCCC(=O)OCC(=O)Nc2ccc(N3CCOCC3)cc2)c1	none
Cc1sc(NC(=O)c2sc3nc4c(C)cccc4cc3c2N)c(C#N)c1C	PP1 counter 17
COC(=O)c1c(NC(=O)CN2C(=O)NC3(CCc4ccccc4C3)C2=O)sc2c1CCCCC2 (stereo unspecified)	PP1 counter 15
COc1ccccc1CNC(=O)CN(C)CC(=O)Nc1ccccc1Br	none (no result: PP5 inh, PP1 counter)
COc1ccc(OC)c(C2C(C(=O)c3cc4ccccc4o3)=C(O)C(=O)N2c2cc(C)on2)c1 (stereo unspecified)	PP1 counter 20.6
CCc1nnc(NC(=O)C2Cc3ccccc3CN2S(=O)(=O)c2c(C)c(C)cc(C)c2C)s1 (stereo unspecified)	PP1 counter 17
O=c1[nH]c(C2CCCN(S(=O)(=O)c3ccccc3)C2)nc2c1nnn2Cc1ccc2c(c1)OCCO2 (stereo unspecified)	none
O=C(Nc1nnc(-c2ccccn2)o1)c1cccc(Br)c1	PP1 counter 15
O=C1C=C(c2cc(F)ccc2F)C[C@@H](c2ccc(F)cc2)C1	none
Cc1ccc(CNC(=O)/C(C#N)=C\c2ccc(N(C)C)cc2)cc1	proCasp3 act 21.8
COc1ccc(C2c3c(-c4cc(Cl)c(C)cc4O)n[nH]c3C(=O)N2Cc2cccnc2)cc1OC (stereo unspecified)	PP1 counter 15.3
CCC(=O)NC(c1ccc(OC)cc1)c1cc(Cl)c2cccnc2c1O (stereo unspecified)	PP1 counter 16
COc1cccc(OC)c1-c1nn2c(-c3cc(-c4ccccc4)n[nH]3)nnc2s1	PP1 counter 58.6
CC(C)CC1Nc2ncnc(N3CCN(c4ccccn4)CC3)c2N(Cc2ccc(Br)cc2)C1=O (stereo unspecified)	PP1 counter 16.6
O=c1cc(O)c2c(=O)n(Cc3ccccc3)c3ccccc3c2o1	PP1 counter 28.9
Cc1ccccc1OCc1nnc(SCC(=O)Nc2ccc3nc(SCC(=O)Nc4ccccc4)sc3c2)n1C	PP1 counter 17
O=C(COc1ccc2ccccc2c1)Nc1ccc(S(=O)(=O)N2CCCCCC2)cc1	PP1 counter 17
C=CCOc1cccc(C2C(C(=O)c3cc4ccccc4o3)=C(O)C(=O)N2c2cc(C)on2)c1 (stereo unspecified)	PP1 counter 28
CCCCn1c(NC(=O)CC)c(C#N)c2nc3ccccc3nc21	none
CC(C)(C)[C@H]1COC(=O)CC/C=C\C[C@@H](CC(=O)N(CCO)Cc2ccccc2)C(=O)N1	none (no result: PP5 inh, PP1 counter)
O=C(O)C1=CC(=C(c2ccc(O)c(C(=O)O)c2)c2ccc(O)c(C(=O)O)c2)C=CC1=O	PP1 counter 82.4
Cc1cc(N2C(=O)C(O)=C(C(=O)c3ccco3)C2c2cccnc2)no1 (stereo unspecified)	none
COc1ccccc1C(CCNCc1ccc(N(C)C)cc1)c1ccc(OC(C)C)cc1 (stereo unspecified)	PP1 counter 15.6
CN1CCN(C(c2ccc(C(F)(F)F)cc2)c2ccc3cccnc3c2O)CC1 (stereo unspecified)	none
CCOC(=O)c1c(C)[nH]c(C)c1S(=O)(=O)NCCN1CCN(c2ccccc2F)CC1	none
O=c1cc(O)c2c(=O)n(C3CCCCC3)c3ccccc3c2o1	none
COc1ccc(S(=O)(=O)N2CC(C)N(C(=O)N(C)C)C2C)cc1 (stereo unspecified)	none
CC1CCN(S(=O)(=O)c2ccc(C(=O)Nc3nnc(-c4ccccn4)o3)cc2)CC1	PP1 counter 17
O=C(COC(=O)CCCN=C1NS(=O)(=O)c2ccccc21)NNC(=O)c1ccccc1	none
Cc1c(NC(=O)c2ccc(NS(=O)(=O)c3ccc(F)c(F)c3)cc2)c(=O)n(-c2ccccc2)n1C	none (no result: PP5 inh, PP1 counter)
Cc1ccc(OCC(=O)Nc2cc(NC(=O)COc3ccc(C)c(C)c3)cc(C(=O)O)c2)cc1C	PP1 counter 16
N=C1S/C(=C\c2ccccc2F)C(=O)N1c1ccc(F)cc1	none
CCc1c(C(=O)NCCc2cccc(C)c2)[nH]c(C)c1C(C)=O	none
Cc1sc2ncnc(N3CCC(C(=O)N(C)CC(=O)Nc4ccc(Cl)c(C(F)(F)F)c4)CC3)c2c1C	none
O=[N+]([O-])c1ccccc1/C=C/C=N/n1c(-c2ccccc2)n[nH]c1=S	none
COCCC(=O)Nc1ccc2c(c1)CN(C(=O)c1ccc(CSC)o1)CC2	none
CCC(C)N(C(=O)Cn1cnc2c1c(=O)n(C)c(=O)n2C)C1CCS(=O)(=O)C1 (stereo unspecified)	none
Cc1cc(C)n2nc(C(=O)OCC(=O)NNC(=O)c3ccccc3)nc2n1	none
COc1ccc(-c2nc3c(c(=O)[nH]c(=O)n3Cc3ccccc3)n2Cc2ccccc2)cc1	PP1 counter 16
CC1CCN(S(=O)(=O)c2ccc(C(=O)Nc3nnc(C4=COCCO4)o3)cc2)CC1	none
O=C(CSc1nccc(=O)[nH]1)Nc1cccc2ccccc12	none
O=C(CSc1nnc(SCc2cccc3ccccc23)s1)N/N=C/C=C/c1ccccc1[N+](=O)[O-]	PP1 counter 16
O=C(NCCC1=CCCCC1)c1c(O)nc2ccccn2c1=O	PP1 counter 15.4
COC/C=C/C1=CC2=CC(=O)C(C)(OC(=O)c3cnc4ccccc4n3)C(=O)C2=CN1C1CC1 (stereo unspecified)	none
COc1cccc(-c2nc(SCC(=O)Nc3nc(-c4ccccc4)c(C)s3)[nH]c(=O)c2C#N)c1	PP1 counter 17
